Values after ≈ are worked out from the molar mass of the structure shown.

ID99 and IC50 data for 5 compounds are collected here from ChEMBL document CHEMBL1122756, “Synthesis of (E)-5-(3,3,3-trifluoro-1-propenyl)-2'-deoxyuridine and related analogues: potent and unusually selective antiviral activity of (E)-5-(3,3,3-trifluoro-1-propenyl)-2'-deoxyuridine against herpes simplex virus type 1” (1984).

Assay [1] concerns Human alphaherpesvirus 1. Put plainly: Compound was evaluated for antiviral activity against HSV-1(TK-, strain B2006). In kind it is functional. A digest of the protocol:
(§1)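 Herpes stocks grown in primary rabbit kidney (PRK) cells. Confluent PRK cultures were inoculated at 0.03 pfu/cell, and the compound's effect on virus multiplication was measured. The readout is ID99, the concentration that cuts viral yield by 99%.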

For assay [2], the system named is Human alphaherpesvirus 1. Put plainly: Compound was evaluated for antiviral activity against HSV-1(strain KOS). Format: functional. A digest of the protocol:
as §1

The subject of assay [3] is Human alphaherpesvirus 2. Put plainly: Compound was evaluated for antiviral activity against HSV-2(strain G). Format: functional. A digest of the protocol: as §1
The species entered for assay [4] is Oryctolagus cuniculus. Put plainly: Concentration of compound required to inhibit [methyl-3H]dThd incorporation into host cell DNA by 50% in primary rabbit kidney cell cultures. Format: functional. To be noted: read-out: ID50 (the source's name). A digest of the protocol:
(§2)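 Uptake of radiolabel into DNA was measured in PRK cultures. Input per 10^5 cells was 6 pmol (0.25 µCi) of [1',2'-3H]dUrd for the dUrd line, or 10 pmol (0.38 µCi) of [methyl-3H]dThd for the dThd line. The value is the concentration giving 50% inhibition of incorporation.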

For assay [5], the species on record is Oryctolagus cuniculus. Put plainly: Concentration of compound required to inhibit [1',2'-3H]dUrd incorporation into host cell DNA by 50% in primary rabbit kidney cell cultures. In kind it is functional. The settings on record: read-out: ID50 (the source's name). A digest of the protocol:
as §2

The test system of assay [6] is Vaccinia virus. Put plainly: Compound was evaluated for antiviral activity against vaccinia. Format: functional, Orthopoxvirus vaccinia.
Assay [7] relates to Vaccinia virus. Put plainly: Compound was evaluated for its antiviral activity against vaccinia. Format: functional, Orthopoxvirus vaccinia.

Take `O=c1[nH]c(=O)n([C@H]2C[C@H](O)[C@@H](CO)O2)cc1I` [IDOXURIDINE]: the ID99 in assay [1] was above 100 µg/mL; in assay [2], 0.1 µg/mL; in assay [3] it was 0.8 µg/mL; in assay [6], 0.25 µg/mL. In addition, the IC50 is 1 µg/mL (≈ 2.82 µM) in assay [4] and 0.25 µg/mL (≈ 0.706 µM) in assay [5].
Take `O=c1[nH]c(=O)n([C@H]2C[C@H](O)[C@@H](CO)O2)cc1/C=C/C(F)(F)F`: the ID99 in assay [1] is above 100 µg/mL; in assay [2] it was 0.03 µg/mL; in assay [3], 100 µg/mL; in assay [6], above 100 µg/mL. The IC50 was 300 µg/mL (≈ 931 µM) in assay [4] and 150 µg/mL (≈ 465 µM) in assay [5].
For `C/C=C/c1cn([C@H]2C[C@H](O)[C@@H](CO)O2)c(=O)[nH]c1=O`, the ID99 in assay [1] was above 100 µg/mL; in assay [2], 0.15 µg/mL; in assay [3] it was 18 µg/mL; in assay [6], above 100 µg/mL. In addition, the IC50 stood at 25 µg/mL (≈ 93.2 µM) in assay [4] and 40 µg/mL (≈ 149 µM) in assay [5].
Consider `O=c1[nH]c(=O)n([C@H]2C[C@H](O)[C@@H](CO)O2)cc1/C=C/Br` [BRIVUDINE], for which the ID99 in assay [1] was above 100 µg/mL; in assay [2], 0.008 µg/mL; in assay [3], 3 µg/mL; in assay [7], 22 µg/mL. Further, the IC50 came to 70 µg/mL (≈ 210 µM) in assay [4] and 20 µg/mL (≈ 60 µM) in assay [5].
As for `O=c1[nH]c(=O)n([C@H]2C[C@H](O)[C@@H](CO)O2)cc1C(F)(F)F` [TRIFLURIDINE], the ID99 in assay [1] amounted to 0.4 µg/mL; in assay [2] it was 0.7 µg/mL; in assay [3], 1.2 µg/mL; in assay [6], 0.12 µg/mL. In addition, the values for the IC50 in assay [4] and in assay [5] were 20 µg/mL (≈ 67.5 µM) and 0.01 µg/mL (≈ 0.0338 µM), respectively.
